Laboratory results as given in ChEMBL document CHEMBL1148825, “Beta- and gamma-di- and tripeptides as potential substrates for the oligopeptide transporter hPepT1” (J Med Chem, 2007).
Active and inactive are the calls of the source. The calls are words filed in the database; no cut-off is given here. Square brackets hold non-standard residues; d marks the D form. Peptide text beside a SMILES is read from it. Sar = CNCC(=O)O

Experiments:
[1] = Apparent permeability from basolateral to apical side of human Caco-2 cells; assay type: ADME, cell-based
Summary of the method: (§1)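 Caco-2 monolayers (passage 94-100) on polycarbonate inserts, differentiated 24 ± 1 days. Transport in HBSS with pH gradient: apical pH 6.0 (10 mM MES), basolateral pH 7.4 (25 mM HEPES), 0.5% DMSO final. Samples taken at intervals, replaced with HBSS + 0.5% DMSO. Papp = dQ/dt × 1/(A × c0), from steady-state flux; n = 3-4.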

[2] = Apparent permeability from apical to basolateral side of human Caco-2 cells in presence of 5 mM GlySar; assay type: ADME, cell-based; conditions: Caco-2, with GlySar 5 mM
[3] = biological target: T1, Solute carrier family 15 member 1 (Homo sapiens) (UniProt P46059); test: Inhibition of [3H]GlySar uptake at human PepT1 in Caco-2 cells; assay type: cell-based
T1 sequence (whole entry): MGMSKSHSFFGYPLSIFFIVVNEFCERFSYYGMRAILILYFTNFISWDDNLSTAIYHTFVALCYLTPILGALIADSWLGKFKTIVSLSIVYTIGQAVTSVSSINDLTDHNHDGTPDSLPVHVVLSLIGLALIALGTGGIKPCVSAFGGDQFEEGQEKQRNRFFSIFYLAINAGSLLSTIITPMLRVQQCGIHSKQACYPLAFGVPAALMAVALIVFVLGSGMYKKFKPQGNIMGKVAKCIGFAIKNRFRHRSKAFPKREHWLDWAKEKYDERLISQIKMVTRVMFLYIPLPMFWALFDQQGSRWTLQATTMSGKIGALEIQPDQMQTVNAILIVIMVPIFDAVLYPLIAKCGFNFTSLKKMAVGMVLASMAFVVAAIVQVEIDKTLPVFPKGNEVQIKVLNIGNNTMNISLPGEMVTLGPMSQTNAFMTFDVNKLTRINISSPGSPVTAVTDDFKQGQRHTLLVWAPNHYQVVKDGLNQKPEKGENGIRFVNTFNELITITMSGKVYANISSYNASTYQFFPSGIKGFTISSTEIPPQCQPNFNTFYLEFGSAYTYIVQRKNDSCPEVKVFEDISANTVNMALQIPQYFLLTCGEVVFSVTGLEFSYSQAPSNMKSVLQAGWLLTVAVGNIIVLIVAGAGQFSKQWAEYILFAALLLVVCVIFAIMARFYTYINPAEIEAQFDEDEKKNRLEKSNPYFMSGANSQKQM
Summary of the method: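 Uptake into differentiated Caco-2 monolayers under apical pH 6.0/basolateral pH 7.4 HBSS. 5 min incubation with 1 µCi/mL [3H]GlySar (250 nM), with or without 4 mM test compound in the apical donor chamber. Stopped by removing solution and three ice-cold HBSS washes. Monolayer radioactivity counted relative to control; SD, n = 3, significance at p < 0.05.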

[4] = Apparent permeability from apical to basolateral side of human Caco-2 cells; assay type: ADME, cell-based; summary of the method: as §1
[5] = Apparent permeability from apical to basolateral side of human Caco-2 cells at pH 7.4 after 180 mins; assay type: ADME, cell-based; conditions: Caco-2, pH 7.4
Summary of the method: (§2)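 Caco-2 monolayers (passage 94-100, differentiated 24 ± 1 days on inserts). Transport in HBSS at pH 7.4 on both sides, 0.5% DMSO final, over 180 min. Run with and without P-gp inhibitor GF120918 at 2 µM. Samples taken at intervals. Papp from steady-state flux divided by filter area and initial donor concentration.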

[6] = Apparent permeability from basolateral to apical side of human Caco-2 cells at pH 7.4 after 180 mins; assay type: ADME, cell-based; conditions: Caco-2, pH 7.4; summary of the method: as §2
[7] = Apparent permeability across human Caco-2 cells; assay type: ADME, cell-based
Summary of the method: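 Caco-2 monolayers (passage 94-100) on 0.4 µm polycarbonate inserts, seeded 4.4 × 10^5 cells per cm2, differentiated 24 ± 1 days. Transport in HBSS with 0.5% DMSO, apical pH 6.0 (10 mM MES), basolateral pH 7.4 (25 mM HEPES); P-gp runs at pH 7.4. Both directions sampled over time. Papp = dQ/dt × 1/(A × c0); n = 3-4.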

Structure (SMILES)	Papp B→A [1]	Papp A→B [2]	Activity [3]	Papp A→B [4]	Papp A→B at 3 h [5]	Papp B→A at 3 h [6]	Papp [7]
NCCCC[C@H](N)CC(=O)N[C@H](CC(=O)O)Cc1ccccc1	0.075 ×10⁻⁶ cm/s	0.045 ×10⁻⁶ cm/s	Active	0.072 ×10⁻⁶ cm/s			
C[C@@H](CC(=O)O)NC(=O)C[C@H](C)NC(=O)C[C@@H](N)CO		0.043 ×10⁻⁶ cm/s	inactive	0.044 ×10⁻⁶ cm/s			
C[C@H](N)CC(=O)N[C@@H](CCCCN)CC(=O)N[C@H](CC(=O)O)Cc1ccccc1	0.061 ×10⁻⁶ cm/s	0.039 ×10⁻⁶ cm/s	Active	0.049 ×10⁻⁶ cm/s			
CCC[C@@H](C[C@H](C)NC(=O)[C@H](C)C[C@@H](NC(=O)[C@@H](Cc1ccccc1)C[C@@H](C)N)C(C)C)C(=O)O	0.097 ×10⁻⁶ cm/s	0.028 ×10⁻⁶ cm/s	Active	0.033 ×10⁻⁶ cm/s	0.021 ×10⁻⁶ cm/s	0.115 ×10⁻⁶ cm/s	
CC(C)[C@H](N)CC(=S)N[C@@H](C)CC(=O)O	0.124 ×10⁻⁶ cm/s	0.393 ×10⁻⁶ cm/s	Active	0.754 ×10⁻⁶ cm/s			
NCCCC[C@@H](CC(=O)N[C@H](CC(=O)O)Cc1ccccc1)NC(=O)C[C@@H](N)CO	0.071 ×10⁻⁶ cm/s	0.031 ×10⁻⁶ cm/s	Active	0.037 ×10⁻⁶ cm/s			
CC(C)C[C@@H](CC(=O)O)NC(=O)[C@@H](C)CN	0.084 ×10⁻⁶ cm/s	0.055 ×10⁻⁶ cm/s	Active	0.095 ×10⁻⁶ cm/s			
CN(CC(=O)O)C(=O)CN [GLYCYLSARCOSINE] (H-Gly-[Sar]-OH)							11 ×10⁻⁶ cm/s
CC(C)C[C@@H](CNC(=O)[C@@H](C)CNC(=O)[C@H](CN)C(C)C)C(=O)O	0.071 ×10⁻⁶ cm/s	0.023 ×10⁻⁶ cm/s	Active	0.024 ×10⁻⁶ cm/s			
CC(C)C[C@@H](CC(=O)O)NC(=O)C[C@H](C)N	0.129 ×10⁻⁶ cm/s	0.291 ×10⁻⁶ cm/s	Active	0.613 ×10⁻⁶ cm/s			
CC(C)C[C@H](CCNC(=O)[C@H](C)CCNC(=O)[C@@H](CCN)C(C)C)C(=O)O	0.094 ×10⁻⁶ cm/s	0.026 ×10⁻⁶ cm/s	inactive	0.034 ×10⁻⁶ cm/s			
C[C@H](N)CC(=O)N[C@@H](CCCCN)CC(=O)O	0.078 ×10⁻⁶ cm/s		Active	0.037 ×10⁻⁶ cm/s	0.044 ×10⁻⁶ cm/s	0.051 ×10⁻⁶ cm/s	
